Results on five molecules are retold here after ChEMBL document CHEMBL1153429, “Structure-based virtual screening of Src kinase inhibitors” (Bioorg Med Chem, 2009).

Molecules are shown by their SMILES. Active and inactive are the calls of the source. No cut-off for these calls is given here.

Series [1] addresses T1, Proto-oncogene tyrosine-protein kinase Src (Homo sapiens, UniProt P12931). Briefly: Inhibition of Src kinase at 10 uM. The method, boiled down: (§1)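 Kinase reaction with ATP and specific substrate, incubated 1 h at room temperature with test compound (1% DMSO final). Protease solution then added, followed by stabilizer. Read-out by […] at 485/530 nm.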

For series [2], the system named is MCF7. Briefly: Antiproliferative activity against human MCF7 cells at < 10 uM after 72 hrs by SRB assay. Type of series: functional, cell-based. In outline: (§2)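 Cells seeded at 10,000–15,000 per well and held at 37 °C, 5% CO2. After 24 h compound added across a concentration range for 72 h. Cells then fixed with cold 10% TCA and stained with sulforhodamine B (0.4% in 1% acetic acid). Dye solubilized in 10 mM Tris base and absorbance read. GI50 from [(Ti−Tz)/(C−Tz)]×100 = 50. PC3 and SK-BR3 grown in RPMI 1640 with 10% FBS; A431 and MCF-7 in DMEM with 10% FBS.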

Series [3] relates to PC-3. Kind of series: Inhibition of ERK phosphorylation in human PC3 cells at 0.1 uM by Western blot analysis. The settings on record: TDE = time-dependent effect. Type of series: cell-based. In outline: (§3)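 PC3 or A431 cells grown 48 h in 6 cm dishes, then exposed to 0.1 µM compound for varying times. Lysed on ice in Tris pH 7.5/NaCl/EDTA/Triton X-100/DTT/PMSF/glycerol with protease inhibitors, then spun. Protein measured by dye-binding assay. Run on 10% SDS-PAGE, blotted to PVDF, blocked 1 h in 5% milk, and probed for phospho and total ERK and p90RSK.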
On the technique in general: A western blot detects proteins with antibodies after separation by electrophoresis.

Series [4] concerns the target Ribosomal protein S6 kinase alpha-1 (Homo sapiens) (UniProt Q15418). Kind of series: Inhibition of p90RSK phosphorylation in human PC3 cells at 0.1 uM by Western blot analysis. Conditions: PC-3, TDE = time-dependent effect. Type of series: cell-based. The method, boiled down:
as §3

In series [5] the test system is A-431. Briefly: Inhibition of ERK phosphorylation in human A431 cells at 0.1 uM by Western blot analysis. Conditions: TDE = time-dependent effect. Type of series: cell-based. In outline:
as §3

The target of series [6] is Ribosomal protein S6 kinase alpha-1 (Homo sapiens) (UniProt Q15418). Briefly: Inhibition of p90RSK phosphorylation in human A431 cells at 0.1 uM by Western blot analysis. Type of series: cell-based. Conditions: A-431, TDE = time-dependent effect. In outline: as §3
Ribosomal protein S6 kinase alpha-1 (Homo sapiens), sequence (Q15418 whole entry): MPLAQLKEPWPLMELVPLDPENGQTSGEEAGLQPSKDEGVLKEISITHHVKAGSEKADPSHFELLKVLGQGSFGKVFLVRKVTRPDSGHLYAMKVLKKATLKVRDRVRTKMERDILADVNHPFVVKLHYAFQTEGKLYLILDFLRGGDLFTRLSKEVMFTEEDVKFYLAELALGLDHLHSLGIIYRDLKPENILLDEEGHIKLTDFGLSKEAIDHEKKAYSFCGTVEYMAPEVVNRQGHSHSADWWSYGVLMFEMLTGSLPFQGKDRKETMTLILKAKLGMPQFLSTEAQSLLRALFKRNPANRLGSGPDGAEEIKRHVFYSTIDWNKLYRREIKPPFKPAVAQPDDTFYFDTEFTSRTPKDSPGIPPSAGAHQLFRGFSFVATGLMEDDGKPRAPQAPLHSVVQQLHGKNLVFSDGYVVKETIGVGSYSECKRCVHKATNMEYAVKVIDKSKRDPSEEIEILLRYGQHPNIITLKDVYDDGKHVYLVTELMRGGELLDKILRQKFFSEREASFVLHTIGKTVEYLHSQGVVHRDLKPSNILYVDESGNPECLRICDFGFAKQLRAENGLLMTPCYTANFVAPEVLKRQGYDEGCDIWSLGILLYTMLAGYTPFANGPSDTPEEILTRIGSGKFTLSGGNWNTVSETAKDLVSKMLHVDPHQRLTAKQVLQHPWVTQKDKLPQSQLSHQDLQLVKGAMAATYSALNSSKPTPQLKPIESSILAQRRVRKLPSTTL
The subject of series [7] is PC-3. Kind of series: Inhibition of ERK phosphorylation in human PC3 cells at 0.1 uM after 6 hrs by Western blot analysis. Type of series: cell-based. In outline:
as §3

Series [8] deals with Ribosomal protein S6 kinase alpha-1 (Homo sapiens) (UniProt Q15418). Kind of series: Inhibition of p90RSK phosphorylation in human PC3 cells at 0.1 uM after 6 hrs by Western blot analysis. Type of series: cell-based. Conditions: PC-3. In outline: as §3
Series [9] concerns A-431. Kind of series: Inhibition of ERK phosphorylation in human A431 cells at 0.1 uM after 6 hrs by Western blot analysis. Type of series: cell-based. The method, boiled down:
as §3

Series [10] addresses Ribosomal protein S6 kinase alpha-1 (Homo sapiens) (UniProt Q15418). Kind of series: Inhibition of p90RSK phosphorylation in human A431 cells at 0.1 uM after 6 hrs by Western blot analysis. Type of series: cell-based. The settings on record: A-431. In outline:
as §3

Series [11] in a line: AUC in Sprague-Dawley rat at 5 mg/kg, iv. Type of series: ADME, organism-based. The settings on record: plasma. More on the design: dose 5 mg/kg, route intravenous. In outline: (§4)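 Single dose in Sprague–Dawley rats, iv or po. Rats fasted overnight before oral dosing and fed about 2 h after it; no fasting for iv. Approx. 0.3 mL blood drawn from the tail vein into heparin tubes at various times, then centrifuged to plasma and held at −80 °C. Compound measured by LCMS. t1/2 = 0.693/Ke; AUC by linear trapezoidal rule to 5 h plus extrapolation.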

Series [12] is described as follows: Cmax in Sprague-Dawley rat at 5 mg/kg, iv. Type of series: ADME, organism-based. More on the design: dose 5 mg/kg, route intravenous. Conditions: in vivo. In outline:
as §4

Series [13] can be described thus: Tmax in Sprague-Dawley rat at 5 mg/kg, iv. Details: dose 5 mg/kg, route intravenous. Type of series: ADME, organism-based. The settings on record: in vivo. In outline: as §4
A short description of series [14]: Half life in Sprague-Dawley rat at 5 mg/kg, iv. Type of series: ADME, organism-based. More on the design: dose 5 mg/kg, route intravenous. The settings on record: in vivo. The method, boiled down:
as §4

The nature of series [15]: AUC in Sprague-Dawley rat at 10 mg/kg, po. Type of series: ADME, organism-based. Details: dose 10 mg/kg, route oral. The settings on record: plasma. The method, boiled down:
as §4

The nature of series [16]: Cmax in Sprague-Dawley rat at 10 mg/kg, po. Type of series: ADME, organism-based. Details: dose 10 mg/kg, route oral. Conditions: in vivo. The method, boiled down: as §4
Series [17] in a line: Tmax in Sprague-Dawley rat at 10 mg/kg, po. Type of series: ADME, organism-based. Details: dose 10 mg/kg, route oral. The settings on record: in vivo. The method, boiled down: as §4
The nature of series [18]: Half life in Sprague-Dawley rat at 10 mg/kg, po. Type of series: ADME, organism-based. More on the design: dose 10 mg/kg, route oral. Conditions: in vivo. The method, boiled down:
as §4

Series [19] is described as follows: Oral bioavailability in Sprague-Dawley rat at 10 mg/kg, po. Conditions: in vivo. Type of series: ADME, organism-based. In outline:
as §4

Series [20] relates to Rattus norvegicus. Kind of series: Cmax in Sprague-Dawley rat plasma at 10 mg/kg, iv and po. Details: dose 10 mg/kg, route oral. Type of series: ADME, organism-based. The settings on record: in vivo.
The nature of series [21]: Tmax in Sprague-Dawley rat plasma at 10 mg/kg, iv and po. Type of series: ADME, organism-based. More on the design: dose 10 mg/kg, route oral.
For series [22], the target named is T1, Proto-oncogene tyrosine-protein kinase Src.
For series [23], the target named is Vascular endothelial growth factor receptor 2 (Homo sapiens) (UniProt P35968). Briefly: Inhibition of VEGFR2 at 10 uM. The method, boiled down:
as §1

Series [24] deals with PC-3. Briefly: Antiproliferative activity against human PC3 cells after 72 hrs by SRB assay. Type of series: functional, cell-based. The method, boiled down:
as §2
A general note: In SRB staining, fixed cells bind dye roughly in proportion to their protein.

Series [25] concerns A-431. Kind of series: Antiproliferative activity against human A431 cells after 72 hrs by SRB assay. Type of series: functional, cell-based. The method, boiled down:
as §2

The subject of series [26] is A-431. Kind of series: Inhibition of EGF-stimulated tyrosine phosphorylation in human A431 cells.
Series [27] has as its system SK-BR-3. Kind of series: Antiproliferative activity against human SKBR3 cells expressing HER2 at < 10 uM after 72 hrs by SRB assay. Type of series: functional, cell-based. The method, boiled down: as §2
Series [28] deals with Epidermal growth factor receptor (Homo sapiens, UniProt P00533).
Epidermal growth factor receptor, sequence (P00533 whole entry): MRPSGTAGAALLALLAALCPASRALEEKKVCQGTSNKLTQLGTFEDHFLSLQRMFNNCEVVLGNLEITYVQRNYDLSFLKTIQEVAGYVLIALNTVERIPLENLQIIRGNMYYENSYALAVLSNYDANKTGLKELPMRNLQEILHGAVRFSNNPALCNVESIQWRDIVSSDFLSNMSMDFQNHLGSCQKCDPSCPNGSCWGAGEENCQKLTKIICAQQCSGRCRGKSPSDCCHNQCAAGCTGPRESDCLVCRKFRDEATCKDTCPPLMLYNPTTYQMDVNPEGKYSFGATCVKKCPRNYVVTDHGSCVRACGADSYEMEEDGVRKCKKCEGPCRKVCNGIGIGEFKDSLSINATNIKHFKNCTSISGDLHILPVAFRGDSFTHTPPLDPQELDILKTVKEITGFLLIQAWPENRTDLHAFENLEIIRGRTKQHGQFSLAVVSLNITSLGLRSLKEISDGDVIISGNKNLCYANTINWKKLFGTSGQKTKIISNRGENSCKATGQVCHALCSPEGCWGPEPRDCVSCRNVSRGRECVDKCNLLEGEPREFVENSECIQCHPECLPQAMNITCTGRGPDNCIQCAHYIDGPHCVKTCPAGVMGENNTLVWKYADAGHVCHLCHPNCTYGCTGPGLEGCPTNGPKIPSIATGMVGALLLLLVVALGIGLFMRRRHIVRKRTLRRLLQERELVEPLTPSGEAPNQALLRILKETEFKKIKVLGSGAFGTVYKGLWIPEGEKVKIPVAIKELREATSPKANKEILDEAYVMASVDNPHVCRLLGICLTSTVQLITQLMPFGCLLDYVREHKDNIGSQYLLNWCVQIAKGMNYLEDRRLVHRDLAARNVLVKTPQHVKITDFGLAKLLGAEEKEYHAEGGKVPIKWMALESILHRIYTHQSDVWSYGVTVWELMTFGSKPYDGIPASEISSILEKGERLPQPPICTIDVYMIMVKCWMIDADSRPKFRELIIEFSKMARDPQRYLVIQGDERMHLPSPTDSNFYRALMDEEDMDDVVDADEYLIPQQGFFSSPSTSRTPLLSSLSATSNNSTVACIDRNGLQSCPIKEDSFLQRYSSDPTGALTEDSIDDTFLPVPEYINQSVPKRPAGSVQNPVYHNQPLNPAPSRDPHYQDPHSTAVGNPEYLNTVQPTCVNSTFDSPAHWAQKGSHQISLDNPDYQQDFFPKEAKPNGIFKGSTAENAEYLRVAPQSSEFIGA

T1 sequence (P12931 2-536 limits assumed): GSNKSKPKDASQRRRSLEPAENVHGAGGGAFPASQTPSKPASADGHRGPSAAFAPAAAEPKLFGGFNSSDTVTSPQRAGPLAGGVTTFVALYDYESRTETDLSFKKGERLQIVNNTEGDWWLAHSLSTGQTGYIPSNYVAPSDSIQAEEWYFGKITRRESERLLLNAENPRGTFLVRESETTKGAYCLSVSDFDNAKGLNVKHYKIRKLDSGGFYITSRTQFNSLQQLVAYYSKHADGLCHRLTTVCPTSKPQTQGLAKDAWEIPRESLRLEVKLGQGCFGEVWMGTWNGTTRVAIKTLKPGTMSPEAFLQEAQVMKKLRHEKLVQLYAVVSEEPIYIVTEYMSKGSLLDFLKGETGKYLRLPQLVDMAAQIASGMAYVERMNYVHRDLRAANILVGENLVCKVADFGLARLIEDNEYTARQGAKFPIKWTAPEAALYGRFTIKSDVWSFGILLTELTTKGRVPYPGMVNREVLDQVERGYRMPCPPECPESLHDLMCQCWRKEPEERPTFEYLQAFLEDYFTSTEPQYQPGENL
Vascular endothelial growth factor receptor 2 (Homo sapiens), sequence (P35968 whole entry): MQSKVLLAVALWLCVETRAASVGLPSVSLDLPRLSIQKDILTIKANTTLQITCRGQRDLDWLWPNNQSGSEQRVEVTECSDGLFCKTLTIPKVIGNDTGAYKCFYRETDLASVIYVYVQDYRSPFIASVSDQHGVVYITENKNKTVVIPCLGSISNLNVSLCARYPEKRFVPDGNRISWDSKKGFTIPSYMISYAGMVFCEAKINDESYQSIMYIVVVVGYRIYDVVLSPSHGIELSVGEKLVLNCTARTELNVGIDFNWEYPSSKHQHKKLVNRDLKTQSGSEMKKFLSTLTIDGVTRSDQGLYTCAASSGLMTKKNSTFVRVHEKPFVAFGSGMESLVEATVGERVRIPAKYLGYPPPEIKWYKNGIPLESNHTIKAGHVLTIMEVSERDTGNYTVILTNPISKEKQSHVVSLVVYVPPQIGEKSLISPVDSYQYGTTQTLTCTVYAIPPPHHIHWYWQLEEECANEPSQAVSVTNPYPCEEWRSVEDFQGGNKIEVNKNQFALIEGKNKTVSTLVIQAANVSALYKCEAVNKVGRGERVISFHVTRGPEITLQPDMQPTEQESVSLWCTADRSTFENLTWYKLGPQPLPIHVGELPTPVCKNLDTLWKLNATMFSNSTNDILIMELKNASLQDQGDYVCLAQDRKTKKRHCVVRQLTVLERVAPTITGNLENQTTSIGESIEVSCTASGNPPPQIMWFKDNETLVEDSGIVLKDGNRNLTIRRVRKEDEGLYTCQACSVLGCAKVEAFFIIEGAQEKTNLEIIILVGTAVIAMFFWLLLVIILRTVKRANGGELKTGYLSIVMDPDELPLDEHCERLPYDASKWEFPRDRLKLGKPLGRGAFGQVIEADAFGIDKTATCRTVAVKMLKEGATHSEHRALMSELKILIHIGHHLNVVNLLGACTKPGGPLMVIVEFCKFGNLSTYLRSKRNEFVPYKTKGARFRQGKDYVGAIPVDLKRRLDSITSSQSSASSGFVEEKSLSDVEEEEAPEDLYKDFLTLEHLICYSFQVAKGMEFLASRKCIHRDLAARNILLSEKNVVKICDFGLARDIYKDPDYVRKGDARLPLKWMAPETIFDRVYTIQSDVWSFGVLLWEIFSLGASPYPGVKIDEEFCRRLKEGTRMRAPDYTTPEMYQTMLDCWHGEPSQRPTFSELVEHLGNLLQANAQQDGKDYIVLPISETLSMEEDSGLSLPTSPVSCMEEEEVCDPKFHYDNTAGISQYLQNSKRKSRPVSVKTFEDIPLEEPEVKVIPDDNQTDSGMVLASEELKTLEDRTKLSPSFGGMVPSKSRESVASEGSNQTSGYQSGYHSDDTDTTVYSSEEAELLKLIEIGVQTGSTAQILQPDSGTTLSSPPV

Consider `CN(C)CCC(=O)Nc1cc2c(Nc3ccc(F)c(Cl)c3)ncnc2cc1OCCCN1CCOCC1`, for which the result in series [1] was Active.

Consider `COCCOc1cc2ncnc(Nc3c(Cl)ccc4c3OCO4)c2cc1NC(=O)[C@@H]1CCCN1`, for which the outcome in [2], in series [23] and in series [27] was inactive. The Activity entry was “tde” in series [3]; “tde” in series [4]; “tde” in series [5]; “tde” in series [6]; “Dose-dependent effect” in series [24]; “Dose-dependent effect” in [25]. For the same molecule, the outcome in series [7], in [8], in series [9] and in [10] was Active. Further, the results for the exposure (AUC) in series [11] and in [15] were 2400 ng·h/mL and 1240 ng·h/mL, respectively. Further, the peak concentration (Cmax) (as a rule, the maximum level reached in the sampled fluid or tissue) is 2010 nM in series [12], 120 nM in series [16] and 400 nM in series [20]. The results for the Tmax in [13], in [17] and in series [21] were 4.8 min, 4 h and 1 h, respectively. Also, the values for the half-life in series [14] and in [18] were 6.1 h and 5.4 h, respectively. Moreover, the bioavailability (commonly the share of a dose that reaches the circulation, judged against a reference dose that is usually intravenous) in series [19] amounted to 20.4%. Moreover, the IC50 (as a rule, the concentration that gives 50% inhibition) was 0.089 µM in [22], 0.78 µM in series [26] and 7.13 µM in [28].

Regarding `CCN1CCN(Cc2ccc(-c3cc4c(N[C@@H](C)c5ccccc5)ncnc4[nH]3)cc2)CC1`, the result in series [1] was Active.

Regarding `C=CC(=O)Nc1cc2c(Nc3cc(OC)c(Cl)cc3OC)ncnc2cc1OCC1CCN(C)CC1`, the result in series [1] was Active.

Regarding `COCCOc1cc2ncnc(Nc3ccc(F)c(Cl)c3)c2cc1NC(=O)[C@@H]1CCCN1`, the result in series [1] was Active. For the same molecule, the midpoint of inhibition in [22], the IC50, lay at 0.3 µM.
